# Data taken from ChEMBL document CHEMBL3272021, “Quaternary pilocarpine derivatives as potential acetylcholine antagonists. 2. Alterations in the lactone and imidazole moieties” (J Med Chem, 1976).
# Structures can show the parent of a compound that is named as a salt. Activity calls are given as the source filed them. The rule behind the calls is not given here.
# How the values were obtained:
# Ileum [1] = assay: Toxicity in guinea pig ileum assessed as spasmogenic activity treated 1 min after addition of 10 ng/ml muscarinic acetylcholine receptor antagonist atropine sulphate; type: tissue-based, Cavia porcellus
# Ileum [2] = assay: Toxicity in guinea pig ileum assessed as spasmogenic activity relative to 0.6 ug/ml pilocarpine; type: tissue-based, Cavia porcellus; details: ex_vivo
# Method in brief: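 Guinea pig terminal ileum in a 5-ml Tyrode bath at 35°, with isometric kymograph recording at 16× magnification. Contact time was 30 sec with a 2-min cycle. Reference contractions used pilocarpine (0.6 μg). Compounds were applied at several concentrations, and potency relative to pilocarpine was calculated from contraction heights.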
# Ileum [3] = assay: Inhibition of acetylcholine-induced contraction in guinea pig ileum at 10 ug/ml; type: functional, Cavia porcellus; details: for inhibition at 10 µg/mL: Cavia porcellus, Ileum
# Method in brief: (§1)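 Terminal guinea pig ileum segment in a 5-ml organ bath of Tyrode solution at 35°, with isometric kymograph recording. Control contractions were elicited with 0.1 μg AcCh. Compound was added, and AcCh followed 1 min later without washing. The value is percent reduction of the control AcCh response, averaged over two separate assays. Concentrations are final per ml of bath fluid.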
# Mus musculus [4] = assay: Antidotal activity in male mouse assessed as inhibition of tetraethylpyrophosphate-induced intoxication at 100 mg/kg, ip drug administered 5 mins prior to subcutaneously administration of 3 X LD50 of TEPP in presence of 25 mg/kg atropine sulfate; type: functional, organism-based
# Method in brief: (§2)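 Male mice, 20 g body weight. Compound was dissolved in saline or propylene glycol and given ip at the maximal dose (up to 100 mg/kg) that caused no observable symptoms alongside atropine sulfate (25 mg/kg), per preliminary groups of four mice. It was co-injected with atropine 5 min before sc 3 × LD50 TEPP. Surviving mice were scored from two experiments of five animals each.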
# Mus musculus [5] = assay: Antidotal activity in ip dosed male mouse assessed as inhibition of tetraethylpyrophosphate-induced intoxication drug administered 5 mins prior to subcutaneously administration of 3 X LD50 of TEPP in presence of 25 mg/kg atropine sulfate; type: functional, organism-based; parameters: dose 25 mg/kg; details: at 25 mg/kg; method in brief: as §2
# Ileum [6] = assay: Inhibition of acetylcholine-induced contraction in guinea pig ileum at 0.1 ug/ml; type: functional; details: Cavia porcellus; method in brief: as §1
# Mus musculus [7] = assay: Antidotal activity in male mouse assessed as inhibition of tetraethylpyrophosphate-induced intoxication at 50 mg/kg, ip drug administered 5 mins prior to subcutaneously administration of 3 X LD50 of TEPP in presence of 25 mg/kg atropine sulfate; type: functional, organism-based; method in brief: as §2
# Ileum [8] = assay: Inhibition of acetylcholine-induced contraction in guinea pig ileum at 1 ug/ml; type: functional; details: Cavia porcellus; method in brief: as §1
# Ileum [9] = assay: Inhibition of acetylcholine-induced contraction in guinea pig ileum at 2 ug/ml; type: functional; details: Cavia porcellus; method in brief: as §1
# Ileum [10] = assay: Inhibition of acetylcholine-induced contraction in guinea pig ileum at 0.4 ug/ml; type: functional; details: Cavia porcellus; method in brief: as §1
# Ileum [11] = assay: Inhibition of acetylcholine-induced contraction in guinea pig ileum at 0.03 ug/ml; details: Cavia porcellus, read-out: INH
# Ileum [12] = assay: Toxicity in guinea pig ileum assessed as spasmogenic activity at 0.6 ug/ml; type: tissue-based, Cavia porcellus
# Mus musculus [13] = assay: Antidotal activity in male mouse assessed as inhibition of tetraethylpyrophosphate-induced intoxication at 25 mg/kg, ip drug administered 5 mins prior to subcutaneously administration of 3 X LD50 of TEPP in presence of 25 mg/kg atropine sulfate; type: functional, organism-based; method in brief: as §2
structure (smiles),measurement,setting,value
CC[C@H]1C(=O)OC[C@@H]1Cc1cncn1C,Activity,Ileum [1],Non-toxic
same,fold change (FC),Ileum [2],0.02
CCC(C(=O)NO)C(CO)Cc1c[n+](Cc2ccc(C)cc2)cn1C (stereo not given),inhibition at 10 µg/mL,Ileum [3],55%
same,inhibition,Mus musculus [4],Active
CCC(C(=O)NO)C(CO)Cc1c[n+](CC(=O)c2ccc([N+](=O)[O-])cc2)cn1C.[Br-] (stereo not given),Activity,Ileum [1],Non-toxic
same,fold change (FC),Ileum [2],0.1
same,inhibition,Mus musculus [5],inactive
same,inhibition at 0.1 µg/mL,Ileum [6],0%
CCC(C(=O)NO)C(CO)Cc1c[n+](CC)cn1C (stereo not given),inhibition at 10 µg/mL,Ileum [3],55%
CCC1C(=O)OCC1Cc1c[n+](CC(=O)c2ccc(Br)cc2)cn1C (stereo not given),inhibition at 10 µg/mL,Ileum [3],90%
same,inhibition,Mus musculus [4],inactive
CCC1C(=O)OCC1Cc1c[n+](CCOC(C)=O)cn1C.[Br-] (stereo not given),Activity,Ileum [1],Non-toxic
same,fold change (FC),Ileum [2],0.1
same,inhibition,Mus musculus [4],inactive
same,inhibition at 0.1 µg/mL,Ileum [6],0%
CCC(C(=O)NO)C(CO)Cc1c[n+](Cc2ccc(Br)cc2)cn1C (stereo not given),inhibition at 10 µg/mL,Ileum [3],95%
same,inhibition,Mus musculus [4],Active
CCC1C(=O)OCC1Cc1c[n+](C/C(=N\O)c2ccc(Br)cc2)cn1C.[Br-] (stereo not given),inhibition (INH),Ileum [3],100%
CCC1C(=O)OCC1Cc1c[n+](C/C(=N/O)c2ccc([N+](=O)[O-])cc2)cn1C (stereo not given),inhibition at 10 µg/mL,Ileum [3],90%
same,inhibition,Mus musculus [5],inactive
CCC1C(=O)OCC1Cc1c[n+](C/C(=N\O)c2ccc(Br)cc2)cn1C.[Cl-] (stereo not given),inhibition (INH),Ileum [3],50%
CCC1C(=O)OCC1Cc1c[n+](C/C(=N\O)c2ccccc2)cn1C (stereo not given),inhibition at 10 µg/mL,Ileum [3],30%
same,inhibition,Mus musculus [7],Active
CCC1C(=O)OCC1Cc1c[n+](CCO)cn1C.[Br-] (stereo not given),Activity,Ileum [1],Non-toxic
same,fold change (FC),Ileum [2],0.1
same,inhibition,Mus musculus [5],inactive
same,inhibition at 0.1 µg/mL,Ileum [6],0%
CCC1C(=O)OCC1Cc1c[n+](C/C(=N\O)c2ccc(-c3ccccc3)cc2)cn1C (stereo not given) [listing 1 of 2 here],inhibition at 10 µg/mL,Ileum [3],100%
CCC(C(=O)NO)C(CO)Cc1c[n+](C/C(=N\O)c2ccc(Br)cc2)cn1C (stereo not given),inhibition at 10 µg/mL,Ileum [3],55%
CCC1C(=O)OCC1Cc1c[n+](CC(=O)c2ccc([N+](=O)[O-])cc2)cn1C.[Br-] (stereo not given),fold change (FC),Ileum [2],0.01
same,inhibition at 1 µg/mL,Ileum [8],0%
same,inhibition,Mus musculus [5],inactive
CCC1C(=O)OCC1Cc1c[n+](C/C(=N\O)c2ccc(-c3ccccc3)cc2)cn1C (stereo not given) [listing 2 of 2 here],inhibition,Mus musculus [5],inactive
CCC(C(=O)NO)C(CO)Cc1c[n+](C/C(=N\O)c2ccc([N+](=O)[O-])cc2)cn1C.[Br-] (stereo not given),Activity,Ileum [1],Non-toxic
same,fold change (FC),Ileum [2],0.01
same,inhibition at 2 µg/mL,Ileum [9],0%
CCC(C(=O)NO)C(CO)Cc1c[n+](C/C(=N\O)c2ccc(-c3ccccc3)cc2)cn1C (stereo not given),inhibition at 10 µg/mL,Ileum [3],53%
CCC1C(=O)OCC1Cc1c[n+](CCCO)cn1C.[Br-] (stereo not given),Activity,Ileum [1],Non-toxic
same,inhibition at 0.4 µg/mL,Ileum [10],0%
same,fold change (FC),Ileum [2],0.05
CCC1C(=O)OCC1Cc1c[n+](CCCOC(C)=O)cn1C.[Br-] (stereo not given),Activity,Ileum [1],Non-toxic
same,inhibition at 0.4 µg/mL,Ileum [10],0%
same,fold change (FC),Ileum [2],0.05
CCC1C(=O)OCC1Cc1c[n+](C/C(=N\O)c2ccc(-c3ccccc3)cc2)cn1C.[Cl-] (stereo not given),inhibition (INH),Ileum [3],80%
CCC1C(=O)OCC1Cc1c[n+](CC(=O)c2ccc(-c3ccccc3)cc2)cn1C (stereo not given),inhibition at 10 µg/mL,Ileum [3],100%
same,inhibition,Mus musculus [5],inactive
CN1[C@@H]2CC[C@H]1C[C@@H](OC(=O)C(CO)c1ccccc1)C2 (stereo not given in full) [ATROPINE SULFATE],inhibition at 0.03 µg/mL,Ileum [11],100%
same,inhibition,Mus musculus [5],inactive
CCC(C(=O)NO)C(CO)Cc1c[n+](CC(=O)c2ccc(Br)cc2)cn1C (stereo not given),inhibition at 10 µg/mL,Ileum [3],80%
same,inhibition,Mus musculus [5],inactive
CC[C@@H]1C(=O)OC[C@@H]1Cc1cncn1C [PILOCARPINE],Activity,Ileum [12],Toxic
CCC1C(=O)OCC1Cc1c[n+](C/C(=N\O)c2ccc(Br)cc2)cn1C (stereo not given),inhibition,Mus musculus [5],inactive
same,inhibition,Mus musculus [13],Active
CCC(C(=O)NO)C(CO)Cc1c[n+](Cc2ccc(Cl)c(Cl)c2)cn1C (stereo not given),inhibition at 10 µg/mL,Ileum [3],25%
same,inhibition,Mus musculus [4],Active
